Data set [1] is described as follows: Cytotoxicity against human A2780S cells by CyQuant proliferation assay. Format: functional, cell-based. The note with it: A2780. The procedure, abridged: (§1)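 CyQuant proliferation assay in A2780S, cisplatin-resistant A2780CP (SCP5) and U251MG cells. Cells were exposed to varying concentrations, maximum 50 μM, and compared with solvent-only treated cells. IC50 was determined from triplicates, two independent experiments (n=2).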

Data set [2] in a line: Cytotoxicity against human A2780S/CP5 cells by CyQuant proliferation assay. Format: functional, cell-based. Summed up: as §1
Data set [3] in a line: Cytotoxicity against mouse NIH/3T3 cells assessed as cell growth at 5 uM measured at 72 hrs by CyQuant proliferation assay relative to control. Format: cell-based, NIH3T3. As to conditions: read-out: Activity. The procedure, abridged:
(§2)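 Single-concentration screen at 50 and 5 μM across the cancer lines and normal mouse NIH3T3 fibroblasts. Cell growth was read by CyQuant proliferation assay at 72 h. Values are expressed relative to DMSO-treated control. Done in triplicate, one experiment (n=1).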

Data set [4] is described as follows: Cytotoxicity against human U251MG cells assessed as cell growth at 50 uM measured at 72 hrs by CyQuant proliferation assay relative to control. In kind it is functional. The note with it: U-251, 72 h, read-out: Activity. Summed up: as §2
The subject of data set [5] is A549. The data set is described as follows: Cytotoxicity against human A549 cells assessed as cell growth at 5 uM measured at 72 hrs by CyQuant proliferation assay relative to control. In kind it is functional. As to conditions: A549, 72 h, read-out: Activity. Summed up: as §2
Data set [6] in a line: Cytotoxicity against mouse NIH/3T3 cells assessed as cell growth at 50 uM measured at 72 hrs by CyQuant proliferation assay relative to control. In kind it is cell-based, NIH3T3. The note with it: read-out: Activity. The procedure, abridged: as §2
A short description of data set [7]: Cytotoxicity against human A2780S cells assessed as cell growth at 50 uM measured at 72 hrs by CyQuant proliferation assay relative to control. Format: functional. As to conditions: A2780, 72 h, read-out: Activity. The procedure, abridged:
as §2

Data set [8] is described as follows: Cytotoxicity against human A2780S/CP5 cells assessed as cell growth at 50 uM measured at 72 hrs by CyQuant proliferation assay relative to control. As to conditions: A2780S/CP5, 72 h, read-out: Activity. Format: functional. Summed up:
as §2

Data set [9] has as its target Beta-secretase 1 (Homo sapiens) (UniProt P56817). Description: Inhibition of BACE1 (unknown origin) using BACE ED as substrate at 48.3 uM by EFC assay.
In data set [10] the test system is A549. The data set is described as follows: Cytotoxicity against human A549 cells assessed as cell growth at 50 uM measured at 72 hrs by CyQuant proliferation assay relative to control. Format: functional. As to conditions: A549, 72 h, read-out: Activity. Summed up:
as §2

A short description of data set [11]: Cytotoxicity against human A2780S cells assessed as cell growth at 5 uM measured at 72 hrs by CyQuant proliferation assay relative to control. Format: functional. As to conditions: A2780, 72 h, read-out: Activity. Summed up:
as §2

The test system of data set [12] is MCF7. The data set is described as follows: Cytotoxicity against human MCF7 cells assessed as cell growth at 50 uM measured at 72 hrs by CyQuant proliferation assay relative to control. In kind it is functional. As to conditions: MCF7, 72 h, read-out: Activity. Summed up:
as §2

A short description of data set [13]: Cytotoxicity against human U251MG cells assessed as cell growth at 5 uM measured at 72 hrs by CyQuant proliferation assay relative to control. Format: functional. The note with it: U-251, 72 h, read-out: Activity. The procedure, abridged:
as §2

Data set [14] is described as follows: Cytotoxicity against human A2780S/CP5 cells assessed as cell growth at 5 uM measured at 72 hrs by CyQuant proliferation assay relative to control. Format: functional. The note with it: A2780S/CP5, 72 h, read-out: Activity. Summed up: as §2
A short description of data set [15]: Cytotoxicity against human U251MG cells by CyQuant proliferation assay. In kind it is functional, cell-based. The note with it: U-251. Summed up: as §1
Data set [16] relates to MCF7. The data set is described as follows: Cytotoxicity against human MCF7 cells assessed as cell growth at 5 uM measured at 72 hrs by CyQuant proliferation assay relative to control. Format: functional. The note with it: MCF7, 72 h, read-out: Activity. Summed up:
as §2

Data set [17] concerns the target Beta-secretase 1 (Homo sapiens) (UniProt P56817). Description: Inhibition of BACE1 (unknown origin) using BACE ED as substrate at 42.6 uM by EFC assay.
Data set [18] has the same target. The data set is described as follows: Inhibition of BACE1 (unknown origin) using BACE ED as substrate at 42 uM by EFC assay.

Beta-secretase 1 (Homo sapiens), sequence (P56817 whole entry): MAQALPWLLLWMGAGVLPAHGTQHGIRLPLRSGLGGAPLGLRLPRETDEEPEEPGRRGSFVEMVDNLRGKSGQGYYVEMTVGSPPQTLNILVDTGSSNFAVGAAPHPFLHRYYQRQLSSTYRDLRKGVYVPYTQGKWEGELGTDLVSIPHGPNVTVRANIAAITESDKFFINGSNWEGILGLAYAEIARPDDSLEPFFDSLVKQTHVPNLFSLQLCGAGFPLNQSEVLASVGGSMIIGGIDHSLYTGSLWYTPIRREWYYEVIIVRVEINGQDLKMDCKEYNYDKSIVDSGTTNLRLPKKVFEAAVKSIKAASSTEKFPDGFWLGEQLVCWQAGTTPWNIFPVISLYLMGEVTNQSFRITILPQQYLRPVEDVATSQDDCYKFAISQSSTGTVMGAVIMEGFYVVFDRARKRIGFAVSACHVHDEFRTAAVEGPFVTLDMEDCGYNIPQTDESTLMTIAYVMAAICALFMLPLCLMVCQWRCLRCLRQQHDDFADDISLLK

With `CNCCCOc1c(Br)cc(CCNC(=O)/C(Cc2ccc(O)c(Br)c2)=N/O)cc1Br`, the IC50 in data set [1], in data set [2] and in [15] was greater than 50 µM throughout. For the same compound, in data set [3], the viability at 72 h, 5 µM amounted to 99%. Further, the growth at 50 µM in data set [4] is 40%; in data set [7], 26%; in data set [8] it was 51%; in the data set on A549 [10], 64%; with MCF7 [12], 69%. The growth at 5 µM was found to be 97% in the data set on A549 [5]; 82% in [11]; 111% in data set [13]; 94% in [14]; 100% in the data set with MCF7 [16]. Also, the viability at 72 h, 50 µM in [6] was 105%. Besides, the inhibition in [9] stood at 48%.
As for `CCCCCCC(C)CCCCCCCCC(=O)NCCc1cc(Br)c(OCCCNC(=O)C2=NO[C@@]3(C=C(Br)C(OC)=C(Br)[C@H]3O)C2)c(Br)c1` (stereo not given in full), in [3], the viability at 72 h, 5 µM was found to be 98%. In addition, the growth at 50 µM in data set [4] was determined as 101%; in [7], 88%; in [8] it was 78%; in the data set with A549 [10], 106%; with MCF7 [12] it was 109%. Further, the growth at 5 µM worked out at 82% in the data set with A549 [5]; 90% in [11]; 100% in data set [13]; 100% in data set [14]; 106% with MCF7 [16]. Moreover, the viability at 72 h, 50 µM in data set [6] is 102%.
As for `COc1c(Br)cc(C/C(=N\O)C(=O)NCCc2cc(Br)c(OCCCN)c(Br)c2)cc1Br`, the viability at 72 h, 5 µM in data set [3] worked out at 105%. Also, the growth at 50 µM in data set [4] is 24%; in data set [7], 11%; in data set [8], 12%; in the data set on A549 [10], 24%; in the data set on MCF7 [12], 26%. Besides, the growth at 5 µM worked out at 92% with A549 [5]; 81% in [11]; 107% in data set [13]; 78% in data set [14]; 95% in the data set with MCF7 [16]. The viability at 72 h, 50 µM in data set [6] turned out to be 16%. The same compound came in with an inhibition in data set [17] of 62%.
For the compound `COc1c(Br)cc(C/C(=N\O)C(=O)NCCCOc2c(Br)cc(CCN)cc2Br)c(O)c1Br`, the IC50 in [1] was found to be 20 µM; in [2], 40 µM; in [15], 50 µM. The inhibition in [18] was 36%. The viability at 72 h, 5 µM in [3] stood at 102%. Further, the growth at 50 µM was 20% in [4]; 9% in data set [7]; 9% in data set [8]; 21% in the data set on A549 [10]; 27% in the data set with MCF7 [12]. Further, the growth at 5 µM in the data set on A549 [5] was determined as 96%; in data set [11], 60%; in data set [13], 111%; in data set [14], 96%; with MCF7 [16] it was 97%. In addition, the viability at 72 h, 50 µM in data set [6] stood at 104%.
As to `CNCCCOc1c(Br)cc(CCNC(=O)/C(Cc2cc(Br)c(OC)c(Br)c2)=N/O)cc1Br`, the inhibition in data set [18] came to 74%. Further, in [3], the viability at 72 h, 5 µM came out at 101%. The growth at 50 µM is 30% in data set [4]; 13% in [7]; 10% in [8]; 11% in the data set on A549 [10]; 58% with MCF7 [12]. The growth at 5 µM was 42% in the data set on A549 [5]; 11% in [11]; 17% in data set [13]; 29% in [14]; 50% in the data set on MCF7 [16]. In addition, in data set [6], the viability at 72 h, 50 µM was 3%.

These data come from ChEMBL document CHEMBL3745713, “Bromotyrosine-derived metabolites from an Indonesian marine sponge in the family Aplysinellidae (Order Verongiida)” (Bioorg Med Chem Lett, 2016).
